Assay results pooled from the literature.
Lines come from different studies, so protocols differ.

SMILES	test	system	setting	endpoint	value
N[C@@H](CSSC[C@H](N)C(=O)O)C(=O)O	–	Kunming mouse, plasma	oral, 100 mg/kg	bioavailability	25.6%
CCc1ccc(Cc2cc([C@@H]3O[C@H](CO)[C@@H](O)[C@H](O)[C@H]3O)cc3c2CCC3)cc1	–	male C57BL/6 mouse, plasma	oral, 1 mg/kg	bioavailability	89%
O=C(N1CCC(CNS(=O)(=O)c2ccc(Cl)cc2)CC1)n1cncn1	chemical stability, HPLC	aqueous buffer	167 µM, pH 7.4	half-life	0.993 h
Cc1cccc(C(=O)n2ncc(=O)c3ccccc32)c1	chemical stability	aqueous buffer	pH 7.3	half-life	1.9 h
CC[C@H](C)[C@@H]1NC(=O)[C@@](C)(NC(=O)[C@H](CCCNC(=N)N)NC(=O)[C@H](CC(C)C)NC(=O)[C@@H](NC(=O)[C@H](CCC(N)=O)NC(=O)[C@H](CC(C)C)NC(C)=O)[C@@H](C)O)CCCC=CCCC[C@@](C)(C(=O)N[C@@H](CC(C)C)C(=O)N[C@@H](Cc2ccc3ccccc3c2)C(N)=O)NC(=O)[C@H](CCCNC(=N)N)NC(=O)[C@H](CCC(N)=O)NC1=O	–	male BALB/c mouse, plasma	subcutaneous, 10 mg/kg	AUC(0-inf)	146 µg·h/mL
O=C(ON1C(=O)CCC1=O)N1CCC(CNS(=O)(=O)c2ccc(Cl)cc2)CC1	chemical stability, HPLC	aqueous buffer	167 µM, pH 7.4	half-life	1.21 h
Cc1cccc(C(=O)n2nc(Cl)c(=O)c3ccccc32)c1	chemical stability	aqueous buffer	pH 7.3	half-life	0.642 h
C[C@]1(c2nc3c(C(N)=O)cccc3[nH]2)CCCN1	–	male rhesus monkey, plasma	oral, 5 mg/kg, single dose	Vd/F	38 L/kg
